From ChEMBL document CHEMBL3861972, “Actinomadurol, an Antibacterial Norditerpenoid from a Rare Actinomycete, Actinomadura sp. KC 191” (J Nat Prod, 2016) come the findings set out here.

≈ marks a conversion by molar mass, not a printed value.

Experiment [1] can be described thus: Antibacterial activity against Salmonella enterica ATCC 14028 after 24 hrs by serial two fold dilution method. The conditions noted are these: ATCC 14028, 24 h. It is filed as functional. In short, it runs like this:
(§1)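 Broth microdilution MIC. Bacteria grown overnight in LB broth at 37 °C, harvested by centrifugation and washed twice in sterile distilled water. Compound DMSO stocks were diluted in Standard method broth to give serial 2-fold dilutions from 100 to […] μg/mL. About 10^5 cfu/mL of test bacteria were added per well, and plates were incubated 24 h at 37 °C.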

In a further experiment the test system is Bacillus spizizenii. The experiment is described as follows: Antibacterial activity against Bacillus subtilis ATCC 6633 after 24 hrs by serial two fold dilution method. It is filed as functional. The conditions noted are these: ATCC 6633, 24 h. Put shortly:
as §1

For a further experiment, the system named is Kocuria rhizophila. The experiment is described as follows: Antibacterial activity against Kocuria rhizophila NBRC 12708 after 24 hrs by serial two fold dilution method. The format is functional. The conditions noted are these: NBRC 12708, 24 h. Put shortly: as §1
Another experiment concerns Escherichia coli. The experiment is described as follows: Antibacterial activity against Escherichia coli ATCC 25922 after 24 hrs by serial two fold dilution method. The format is functional. As to conditions: ATCC 25922, 24 h. Put shortly: as §1
In the next experiment the test system is Staphylococcus aureus. The experiment is described as follows: Antibacterial activity against Staphylococcus aureus ATCC 6538p after 24 hrs by serial two fold dilution method. The format is functional. In short, it runs like this:
as §1

A further experiment relates to Proteus hauseri. The experiment is described as follows: Antibacterial activity against Proteus hauseri NBRC 3851 after 24 hrs by serial two fold dilution method. The format is functional. The conditions noted are these: NBRC 3851, 24 h. Put shortly: as §1
A short description of experiment [2]: Growth inhibition of human SKHEP1 cells. The conditions noted are these: SK-HEP1. It is filed as functional, cell-based.
In another experiment the test system is Aspergillus fumigatus. The experiment is described as follows: Antifungal activity against Aspergillus fumigatus. The format is functional.
Experiment [3] is described as follows: Growth inhibition of human SNU638 cells. As to conditions: SNU-638. It is filed as functional, cell-based.
The nature of experiment [4]: Antifungal activity against Trichophyton mentagrophytes. The format is functional.
A short description of experiment [5]: Growth inhibition of human MDA-MB-231 cells. The format is functional, cell-based.
Experiment [6] in a line: Growth inhibition of human K562 cells. The format is functional, cell-based.
Experiment [7] can be described thus: Growth inhibition of human A549 cells. It is filed as functional, cell-based.
The subject of another experiment is Candida albicans. The experiment is described as follows: Antifungal activity against Candida albicans. It is filed as functional.
Experiment [8] is described as follows: Antifungal activity against Trichophyton rubrum. It is filed as functional.
The nature of experiment [9]: Growth inhibition of human HCT116 cells. The format is functional, cell-based. The conditions noted are these: HCT-116.

For `CC1(C)S[C@@H]2[C@H](NC(=O)[C@H](N)c3ccccc3)C(=O)N2[C@H]1C(=O)O` [AMPICILLIN], the MIC (as a rule, the lowest concentration found to suppress growth) was 3.12 µg/mL (≈ 8.93 µM) in [1]; 1.56 µg/mL (≈ 4.46 µM) in the experiment with Bacillus spizizenii; 0.79 µg/mL (≈ 2.26 µM) in the experiment with Kocuria rhizophila; 6.25 µg/mL (≈ 17.9 µM) against Escherichia coli; 3.12 µg/mL (≈ 8.93 µM) against Staphylococcus aureus; 1.56 µg/mL (≈ 4.46 µM) against Proteus hauseri.
As for `C=C[C@]1(C)CCC2=C(C1)C(=O)C[C@H]1C(CO)=CC(=O)[C@@H](O)[C@]21C`, the MIC (in [1]; against Aspergillus fumigatus; in experiment [4]; in the experiment on Bacillus spizizenii; with Kocuria rhizophila; with Escherichia coli) was more than 100 µg/mL throughout. The MIC (in the experiment with Staphylococcus aureus; with Candida albicans; in the experiment on Proteus hauseri; in [8]) was more than 100 µg/mL each time. The half-inhibitory concentration (IC50) in experiment [2], in experiment [3], in experiment [5], in experiment [6], in [7] and in [9] was more than 100 µg/mL in each case.
On to `C=C[C@]1(C)CCC2=C(C1)[C@H](O)C[C@H]1C(CO)=CC(=O)[C@@H](O)[C@]21C`, for which the minimal inhibitory concentration (MIC) in experiment [1] is 3.12 µg/mL (≈ 9.8 µM); against Aspergillus fumigatus it was more than 100 µg/mL; in [4], more than 100 µg/mL; against Bacillus spizizenii, 1.56 µg/mL (≈ 4.9 µM); against Kocuria rhizophila it was 0.39 µg/mL (≈ 1.22 µM); against Escherichia coli, more than 100 µg/mL. For the same compound, the minimal inhibitory concentration (MIC) in the experiment on Staphylococcus aureus is 0.78 µg/mL (≈ 2.45 µM); in the experiment with Candida albicans it was more than 100 µg/mL; against Proteus hauseri it was 0.78 µg/mL (≈ 2.45 µM); in experiment [8] it was more than 100 µg/mL. The concentration for half-maximal inhibition (IC50) in experiment [2], in [3], in [5], in experiment [6], in experiment [7] and in experiment [9] was more than 100 µg/mL each time.
